Measurements of several laboratories.
Each line is one published result; the experiments were not run side by side. pIC50: −log10 of the molar value.
UGT2B7: UDP-glucuronosyltransferase 2B7 (UGT2B7, Homo sapiens, UniProt P16662)

C=C1CCC2C(C)(CO)C(=O)CCC2(C)C1CCC1=CCOC1=O (stereo not drawn) — inhibition (UGT2B7; enzyme activity, inhibitor; 100 µM): 94%
C/C=C(/C)C(=O)O[C@@H]1[C@H](OC(C)=O)c2c(ccc3ccc(=O)oc23)OC1(C)C — pIC50 (RD; cell growth or viability, WST-1): 4.35
C[C@H](O)c1cc(C(=O)N[C@@H](C)Cn2ccc(-c3ccc(C#N)c(Cl)c3)n2)n[nH]1 — pIC50 (UGT2B7; enzyme activity, inhibitor; human, liver microsomes): < 4.00
CCOC(=O)CC1SC(=NN=Cc2ccc(OC)cc2)NC1=O (stereo not drawn) — CC50 (LLC-MK2; cell growth or viability, MTT; 96 h, pH 7.2): 399 µM
CCc1cc(C(=O)NC)c2nccc(N3CCc4c(cc(Cn5ccnc5)cc4-c4cn(C)nc4C(F)(F)F)C3=O)c2c1 — MRT(0-inf) (male Sprague-Dawley rat, plasma; intravenous, 3 mg/kg): 24 min
O=C(Nc1cc(F)c(F)c(F)c1)c1ccc(F)c(S(=O)(=O)NCc2cccc(B(O)O)c2)c1 — MRT(0-inf) (male Sprague-Dawley rat, plasma; intravenous, 2 mg/kg): 49.8 min
CCOC(=O)CC1SC(=NN=Cc2ccccc2[N+](=O)[O-])NC1=O (stereo not drawn) — CC50 (LLC-MK2; cell growth or viability, MTT; 96 h, pH 7.2): 577 µM
CC(C)n1cc(C#N)c2cc(-n3cc(C(=O)O)cn3)ccc21 — Tmax (human, plasma; oral, 400 mg, single dose, fasted, healthy volunteers): 180 min
CCOC(=O)c1csc(NN=Cc2ccccc2Br)n1 — CC50 (LLC-MK2; cell growth or viability, MTT; 96 h, pH 7.2): 252 µM
CC(=O)OC1c2c(ccc3ccc(=O)oc23)OC(C)(C)C1OC(=O)C(C)(O)C(C)O (stereo not drawn) — pIC50 (RD; cell growth or viability, WST-1): 4.50
CCOC(=O)CC1SC(=NN=Cc2ccccc2OC)NC1=O (stereo not drawn) — CC50 (LLC-MK2; cell growth or viability, MTT; 96 h, pH 7.2): 539 µM
COc1cccc(OC)c1-c1cc(C(=O)NC2(C(=O)O)C3CC4CC(C3)CC2C4)nn1-c1ccc(C(=O)N(C)CCCN(C)CCCN(C)C(=O)CN2CCN(CC(=O)[O-])CCN(CC(=O)[O-])CCN(CC(=O)[O-])CC2)cc1C(C)C.[177Lu+3] (stereo not drawn) — tracer uptake (HT-29; brain; intravenous, 4 h, tumour-bearing): 0.22 %ID/g
